≈ marks a conversion by molar mass, not a printed value. Calls of active or inactive are those of the source. The calls are words filed in the database; no cut-off is given here.
Key:
Streptococcus agalactiae = experiment: Antimicrobial activity against Streptococcus agalactiae after 24 hrs by two-fold dilution method; format: functional
Summary of the method: (§1)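 Two-fold serial dilution assay reporting MIC in μg/mL, run alongside Staphylococcus aureus, Escherichia coli, Bacillus subtilis and Streptococcus agalactiae. Tobramycin served as positive control.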

Escherichia coli = experiment: Antimicrobial activity against Escherichia coli at 128 ug/ml after 24 hrs by two-fold dilution method; format: functional, organism-based
Bacillus subtilis = experiment: Antimicrobial activity against Bacillus subtilis at 128 ug/ml after 24 hrs by two-fold dilution method; format: functional, organism-based
Staphylococcus aureus = experiment: Antimicrobial activity against Staphylococcus aureus after 24 hrs by two-fold dilution method; format: functional; summary of the method: as §1

Row | SMILES | MIC (Streptococcus agalactiae) [µg/mL] | MIC (Staphylococcus aureus) [µg/mL] | Activity (Escherichia coli) | Activity (Bacillus subtilis)
1 | CC(C)=CCCC1=C2[C@H](C[C@@]3(C)[C@H]2CC[C@H]2[C@@]4(C)CCC(=O)[C@@H](C)[C@@H]4[C@H](O)C(=O)[C@@]23C)OC1=O | > 128 | > 128 | inactive | inactive
2 | NC[C@H]1O[C@H](O[C@H]2[C@H](O)[C@@H](O[C@H]3O[C@H](CO)[C@@H](O)[C@H](N)[C@H]3O)[C@H](N)C[C@@H]2N)[C@H](N)C[C@@H]1O [TOBRAMYCIN] | 32 (≈ 68.4 µM) | 1 (≈ 2.14 µM) |  | 
3 | CCC(=O)O[C@@H]1C(=O)[C@@]2(C)[C@@H](CC[C@H]3C4=C(CCC=C(C)C)C(=O)O[C@H]4C[C@@]32C)[C@@]2(C)C=CC(=O)[C@@H](C)[C@H]12 | > 128 | > 128 | inactive | inactive
4 | CC(=O)O[C@H]1C[C@@]2(C)[C@@H](CC[C@H]3[C@@]4(C)C=CC(=O)[C@@H](C)[C@@H]4[C@H](OC(C)=O)C(=O)[C@@]32C)/C1=C1\CC[C@H](C(C)(C)O)OC1=O | > 128 | > 128 | inactive | inactive

Second part, led by results:

Row | MIC (Streptococcus agalactiae) [µg/mL] | MIC (Staphylococcus aureus) [µg/mL] | SMILES | Activity (Escherichia coli) | Activity (Bacillus subtilis)
5 | 64 (≈ 109 µM) | > 128 | CC(=O)O[C@H]1C[C@@]2(C)[C@@H](CC[C@H]3[C@@]4(C)C=CC(=O)[C@@H](C)[C@@H]4[C@H](OC(C)=O)C(=O)[C@@]32C)/C1=C1\CC[C@@H](C(C)(C)O)OC1=O | inactive | inactive
6 | > 128 | > 128 | CC(C)=CCCC1=C2[C@H](C[C@@]3(C)[C@H]2CC[C@H]2[C@@]4(C)C=CC(=O)[C@@H](C)[C@@H]4[C@H](O)C(=O)[C@@]23C)OC1=O | inactive | inactive
7 | > 128 | > 128 | CC(=O)O[C@@H]1C(=O)[C@@]2(C)[C@@H](CC[C@H]3C4=C(CCC=C(C)C)C(=O)O[C@H]4C[C@@]32C)[C@@]2(C)C=CC(=O)[C@@H](C)[C@H]12 | inactive | inactive
8 | 2 (≈ 3.43 µM) | 8 (≈ 13.7 µM) | CCC(=O)O[C@@H]1C(=O)[C@@]2(C)[C@@H](CC[C@H]3/C(=C(\CCC=C(C)C)C(=O)O)[C@@H](OC(C)=O)C[C@@]32C)[C@@]2(C)C=CC(=O)[C@@H](C)[C@H]12 | inactive | inactive
9 | > 128 | > 128 | CC(=O)O[C@@H]1C(=O)[C@@]2(C)[C@@H](CC[C@H]3C4=C(CCC=C(C)C)C(=O)O[C@H]4C[C@@]32C)[C@@]2(C)CCC(=O)[C@@H](C)[C@H]12 | inactive | inactive
10 | 16 (≈ 27.5 µM) | 16 (≈ 27.5 µM) | CCC(=O)O[C@H]1C[C@@]2(C)[C@@H](CC[C@H]3[C@@]4(C)C=CC(=O)[C@@H](C)[C@@H]4[C@H](OC(C)=O)C(=O)[C@@]32C)/C1=C(\CCC=C(C)C)C(=O)O | inactive | inactive
11 | 8 (≈ 14.1 µM) | 16 (≈ 28.1 µM) | CC(=O)O[C@H]1C[C@@]2(C)[C@@H](CC[C@H]3[C@@]4(C)C=CC(=O)[C@@H](C)[C@@H]4[C@H](OC(C)=O)C(=O)[C@@]32C)/C1=C(\CCC=C(C)C)C(=O)O [HELVOLIC ACID] | inactive | inactive

Reference: ChEMBL document CHEMBL4196135, “Helvolic Acid Derivatives with Antibacterial Activities against Streptococcus agalactiae from the Marine-Derived Fungus Aspergillus fumigatus HNMF0047” (2018)
